# RGS4 inh: inhibitors of human RGS4 | AID 463165 | B-score at 10 µM | P49798 | HEK293 M3R/RGS4 inducible, Fluo-4 calcium flux; hits give high values; triggered by carbachol at its EC20 | 310,000 compounds, 0.45% hits;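 active = B-score, a plate-corrected calcium signal, over three deviations above library mean, with baseline fluorescence within five deviations of library mean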;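 note: RGS4 expression induced by doxycycline in cells with stable M3 receptor; B-score is computed from the integrated fluorescence ratio over baseline after carbachol; higher B-score means a larger calcium signal and so more RGS4 inhibition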
# Target sequence (P49798 whole entry, looked up): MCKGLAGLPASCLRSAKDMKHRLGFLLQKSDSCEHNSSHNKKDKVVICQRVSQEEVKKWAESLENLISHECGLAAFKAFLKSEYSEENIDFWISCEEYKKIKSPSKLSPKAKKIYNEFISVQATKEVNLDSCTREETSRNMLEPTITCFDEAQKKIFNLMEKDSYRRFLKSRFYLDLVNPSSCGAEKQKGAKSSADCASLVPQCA
# MrgX1 PAM: allosterically activates human MrgX1 receptor signaling. 310,000 compounds, 0.63% hits. AID 588675. B-score at 10 µM. MrgX1-HEK293, Fluo-4 calcium flux, FDSS; hits give high values. Q96LB2;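 active = plate-corrected calcium response at least 3 library SD above typical, normal starting fluorescence, not activating the receptor alone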;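 note: compound read alongside a low EC10 to EC30 dose of BAM8-22 agonist; peak minus trough fluorescence over baseline measured at the second addition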
# Target sequence (Q96LB2 whole entry, looked up): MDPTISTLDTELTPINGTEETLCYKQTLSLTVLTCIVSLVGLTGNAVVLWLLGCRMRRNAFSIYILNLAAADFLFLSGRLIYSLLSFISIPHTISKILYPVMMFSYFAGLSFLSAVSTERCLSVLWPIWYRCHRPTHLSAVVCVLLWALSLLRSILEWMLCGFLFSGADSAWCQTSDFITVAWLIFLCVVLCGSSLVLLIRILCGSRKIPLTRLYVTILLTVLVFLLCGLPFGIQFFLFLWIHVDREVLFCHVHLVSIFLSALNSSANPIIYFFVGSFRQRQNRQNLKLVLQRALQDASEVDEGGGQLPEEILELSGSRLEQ
# MrgX1 agonist: human MrgX1 receptor agonism, primary screen. Q96LB2. MrgX1-HEK293 cells, Fluo-4 calcium fluorescence, agonist mode; hits give high values. B-score at 10 µM. 310,000 compounds, 0.44% hits;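 active = calcium response B-score plate-corrected fluorescence ratio at least 3 library SD, with starting fluorescence B-score inside 5 SD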
#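 Test system: HEK293 cells stably expressing human MrgX1 receptor; Input: fifteen thousand cells per well; Dosing: compound delivered in addition one of three; Schedule: overnight seeding, then 1 h dark dye loading; Technique: Fluo-4 NW calcium fluorescence; Measure: B-scored fluorescence response ratio; Controls: positive and negative controls per plate.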
# RGS4 act: RGS4 potentiation or activation; HEK293 M3R/inducible RGS4, carbachol calcium flux Fluo4; hits give low values; B-score at 10 µM; 310,000 compounds, 0.92% hits; AID 463111;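 active = B-score of the integrated calcium signal more than 4 SD below the library mean, with starting fluorescence not abnormally high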;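 note: negative B-score means reduced calcium response which marks RGS4 activation or potentiation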
#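 Assay system: HEK293 FlpIn-TREx cells, stable M3R, doxycycline-inducible RGS4 / Probe or stimulus: carbachol, ECmax concentration / Times: overnight RGS4 induction, 30 min dye load 37 °C, 20 min compound RT / Signal: kinetic calcium fluorescence imaging with Fluo4-AM dye, 2 µM / Measure: Agonist-evoked peak-minus-minimum fluorescence over baseline, integrated ratio, B score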
# MrgX1 antag: blocks BAM8-22 activation of human MrgX1 receptor | B-score at 10 µM | 310,000 compounds, 1.3% hits | MRGX1-HEK293 calcium flux, Fluo-4, BAM8-22 antagonism; hits give low values | Q96LB2;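 active = calcium-response B-score plate-corrected more than 3 library SD below zero, starting fluorescence within 5 deviations, no agonist response on first addition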;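 note: peak minus trough fluorescence over baseline after final BAM8-22 challenge near maximal dose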
# RGS4 act valid: confirmation of RGS4 activators. shares compounds with RGS4 act. HEK293 M3R/RGS4 inducible, carbachol calcium flux Fluo4. inhibition, % at 10 µM. 1,100 compounds, 89% hits;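 active = inhibition above 3 SD of the buffer control wells, cut at about 41% in these data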;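 note: signal is the integrated peak-minus-minimum Fluo4 fluorescence over baseline ratio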
# RGS4 act ctr: activity in cells without induced RGS4 expression; HEK293 M3R non-induced RGS4, Fluo4 calcium flux; after carbachol challenge at its EC90; inhibition, % at 10 µM; 1,100 compounds, 82% hits; shares compounds with RGS4 act;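 active = inhibition exceeding 3 SD of buffer-only control wells, cut at about 26% in these data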;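 note: percent drop in integrated peak-minus-baseline over baseline Fluo4 ratio after carbachol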
# * marks the source's active call; other numbers are inactive results; i = inactive; . = no result given. The list is not random: actives were taken first. Their share in the collection is about 3.5%.
SMILES,RGS4 inh,MrgX1 PAM,MrgX1 agonist,RGS4 act,MrgX1 antag,RGS4 act valid,RGS4 act ctr
Cc1cc(C)c(NC(=S)N(CCCN2CCOCC2)Cc2cccnc2)c(C)c1,i,i,i,i,i,.,.
CCOC(=O)N1CCC(NC(=O)c2cnn3c(C(F)(F)F)cc(-c4cccc(OC)c4)nc23)CC1,i,i,i,-8.4*,i,0,0
Cc1cccnc1CN1CCN(Cc2nc(C(c3ccccc3)c3ccccc3)no2)CC1,i,i,i,-8.7*,i,93*,82*
CCOc1ccccc1N1CCN(Cc2cccc(OC)c2OC)CC1,i,i,i,i,i,.,.
CCOC(=O)C1=C(CS(=O)(=O)c2ccc(C)cc2)NC(=O)NC1c1ccc(O)c(OC)c1 (stereo unspecified),i,i,i,i,i,.,.
O=C(CC(C(=O)O)c1ccc(Cl)cc1)c1ccc(Cl)c(Cl)c1 (stereo unspecified),i,i,i,i,i,.,.
CC(=O)Nc1ccc(S(=O)(=O)N(C)c2ccc(OCC(=O)OCC(=O)NCc3ccco3)cc2)cc1,i,i,i,i,i,.,.
Cc1cc(C)c2c(CN3CCN(Cc4ccccc4)CC3)cc(=O)oc2c1,i,i,i,i,i,.,.
CC(C)Cc1nnc(NC(=O)CCC(=O)NCc2ccccc2Cl)s1,i,i,i,i,i,.,.
CN(c1ncnc(N)c1[N+](=O)[O-])C1CCCCC1,i,i,27*,i,i,.,.
CCn1c(CCC(=O)O)nc2cc(S(=O)(=O)N(C)C)ccc21,i,i,i,i,i,.,.
Cc1cc(C(=O)Nc2ccc(N3CCOCC3)c3nonc23)ccc1[N+](=O)[O-],i,i,i,i,i,.,.
CCN(CC)C(=O)N1c2ccccc2C=Cc2ccccc21,i,i,i,i,i,.,.
CC(C)(C)OC(=O)Nc1ncnc2c1ncn2C1OC(CO)C2OC(C)(C)OC21 (stereo unspecified),i,i,i,i,i,.,.
CCCC(=O)OCCNC(=O)c1cc2ccccc2oc1=O,i,i,i,i,-5.4*,.,.
Cc1ccc(CNC(=O)C2CCCN2C(=O)Nc2ccc(C)cc2)cc1 (stereo unspecified),i,i,i,i,i,.,.
CN(C)CCOC(=O)C1(c2ccccc2)CCCC1,i,i,i,-8.5*,i,92*,91*
COc1ccc(N2CCN(C(=O)C3(C)CC3(Cl)Cl)CC2)cc1 (stereo unspecified),i,i,i,i,i,.,.
CC(C)NC(=O)CN1CCN(Cc2nc(C(c3ccccc3)c3ccccc3)no2)CC1,i,i,i,-7.6*,i,92*,58*
O=C(Cn1cnc2c(nnn2Cc2ccc(F)cc2)c1=O)NCc1ccc(F)cc1,i,i,i,i,i,.,.
O=C(CN1C(=O)NC2(CCCCC2)C1=O)NCc1ccc2c(c1)OCO2,i,i,i,i,i,.,.
O=C(CC1CCS(=O)(=O)C1)NC1CCCCC1 (stereo unspecified),i,i,i,-9.3*,i,0,0
Cc1nn(-c2ccccc2)c(C)c1NC(=O)COC(=O)c1cccc(OC(F)F)c1,i,i,i,-8.4*,i,0,0
CCCCCCSc1cc(-c2nc3cc(C)ccn3c2NC2CCCCC2)ccc1OC,i,i,i,i,i,.,.
CC(=O)N1CCc2cc(S(=O)(=O)CCC(=O)Nc3ccc(Cl)cc3F)ccc21,i,i,i,i,i,.,.
SMILES,RGS4 inh,MrgX1 PAM,MrgX1 agonist,RGS4 act,MrgX1 antag,RGS4 act valid,RGS4 act ctr
CC(=O)Nc1ccc(CN2CCCC(C(=O)c3ccc(C(F)(F)F)cc3)C2)cc1 (stereo unspecified),i,i,i,-10*,i,72*,84*
CCCCCCOc1ccc(-c2ccc(C#N)cn2)cc1,i,i,i,-7.9*,i,71*,84*
CCN1CCN(CC(O)COC(c2ccccc2)c2ccccc2C)CC1 (stereo unspecified),i,i,i,i,i,.,.
Cc1ccc(-c2onc(C)c2C)cc1S(=O)(=O)N1CCOc2ccccc21,i,i,i,-8.1*,i,73*,84*
COc1cc(C(=O)COC(=O)C2CCN(c3ccc(C(F)(F)F)cn3)CC2)ccc1OC(F)F,i,i,i,-8.7*,i,76*,84*
CCSc1nnc(NC(=O)C(NC(=O)c2ccc(Cl)cc2)C(C)C)s1 (stereo unspecified),i,i,i,-9.4*,i,0,0
O=C(N/N=C/c1ccc(N2CCOCC2)cc1)c1cccs1,i,i,i,i,i,.,.
COc1ccc(C)cc1S(=O)(=O)N1CCC(C(=O)NC2CCCC2)CC1,i,i,i,-8.1*,i,0,0
COc1cccc(C2SCC(=O)N2c2ccc(Br)cc2)c1OC (stereo unspecified),i,i,i,-9.8*,i,91*,92*
CCOC(=O)CSc1nc(C2CC2)cc(-c2ccc(F)cc2)c1C#N,i,i,i,-8.5*,i,66*,0
NC(=O)CCN1CCN(Cc2nc(C(c3ccccc3)c3ccccc3)no2)CC1,i,i,i,-8.7*,i,92*,58*
O=C(/C=C/c1ccccn1)c1ccc(Br)cc1O,.,i,i,.,i,.,.
CC1CCN(CC(=O)Nc2ccccc2-c2ccccc2)CC1,i,i,i,-9.1*,i,92*,61*
O=C(CCc1ccccc1)N=C1SC2CS(=O)(=O)CC2N1Cc1ccc(F)cc1 (stereo unspecified),i,i,i,i,i,.,.
O=C1Nc2ccc(Br)cc2C1=C1CCCCC1,i,i,i,-8.7*,i,36*,0
Cc1ccc(CC2SC(N)=NC2=O)cc1 (stereo unspecified),i,i,i,i,i,.,.
CN(C)CC/C=C1\c2ccccc2COc2ccccc21,i,i,i,-8*,i,94*,93*
CSc1nc2ccccc2n1Cc1c(Cl)cccc1Cl,i,i,i,-8.4*,i,95*,86*

# Bioassay records: PubChem, Johns Hopkins Ion Channel Center
